Tests used:
Cavia porcellus [1] = species: Cavia porcellus; assay: Inhibition of [3H]nitrendipine binding to L-type calcium channel of guinea pig cerebral cortex membrane at 10e-5 M; assay type: functional, tissue-based
Rattus norvegicus = species: Rattus norvegicus; assay: Inhibition of [Ca2+] induced contraction of K+ depolarized rat aorta by 50%; assay type: functional
How it was run: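 Spirally cut thoracic aorta strips from male Wistar rats were held in modified Krebs solution at 37 °C, gassed with 95% O2/5% CO2. Ca2+-induced contraction was measured after K+ depolarization. The value is the molar concentration blocking contraction by 50%, given as mean ± SE of 3–6 determinations.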

[2] = Inhibitory concentration of [3H]- nitrendipine binding against guinea pig cerebral cortex membrane; assay type: functional, tissue-based, Cavia porcellus
How it was run: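 Guinea pig cerebral cortex membranes (washed pellets, stored in liquid nitrogen), 200 μg protein, incubated under sodium light for 90 min at 25 °C in 50 mmol Tris-HCl pH 7.4 with 0.5 nmol [3H]nitrendipine and various compound concentrations (DMSO). Filtration and scintillation counting; 1 μM nifedipine defined specific binding.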

Cavia porcellus [3] = species: Cavia porcellus; assay: Stimulatory concentration of [3H]nitrendipine binding to L-type calcium channel of guinea pig cerebral cortex membrane at 10e-6 M; assay type: functional, tissue-based
Cavia porcellus [4] = species: Cavia porcellus; assay: Molar concentration needed to […] by 50% of maximal stimulation; assay type: functional

CCCCN(CCCC)CCCOc1ccc(S(=O)(=O)c2c[nH]nc2C(C)C)cc1 gave an inhibition (Cavia porcellus [1]) of 6% and an IC50 (Rattus norvegicus) of 5060 nM.

Compound COc1ccc(CCN(C)CCCOc2ccc(S(=O)(=O)c3c(C(C)C)n(C)c4ccccc34)cc2)cc1OC has an IC50 (Rattus norvegicus) of 4.3 nM and an IC50 [2] of 1.1 nM.

Work on COc1ccc(CCN(C)CCCOc2ccc(S(=O)(=O)c3ccoc3C(C)C)cc2)cc1OC yielded an IC50 (Rattus norvegicus) of 84.2 nM.

With COc1ccc(CCN(C)CCCOc2ccc(S(=O)(=O)c3c(C(C)C)[nH]c4ccccc34)cc2)cc1OC the IC50 (Rattus norvegicus) was 19.1 nM and the IC50 [2] was 10.9 nM.

With CCCCN(CCCC)CCCOc1ccc(S(=O)(=O)c2c(C(C)C)[nH]c3ccccc23)cc1 the IC50 (Rattus norvegicus) was 55.1 nM and the IC50 [2] was 110 nM.

Compound COc1ccc(CCN(C)CCCOc2ccc(S(=O)(=O)c3c[nH]nc3C(C)C)cc2)cc1OC has a Stimulation (Cavia porcellus [3]) of 38% and an IC50 (Rattus norvegicus) of 1720 nM.

COc1cc(CCN(C)CCCOc2ccc(S(=O)(=O)c3c(C(C)C)c4ccccc4n3C)cc2)cc(OC)c1OC gave an IC50 (Rattus norvegicus) of 1.9 nM and an IC50 [2] of 0.28 nM.

For COc1ccc([C@@H]2Sc3ccccc3N(CCN(C)C)C(=O)[C@@H]2OC(C)=O)cc1 [DILTIAZEM], the IC50 (Cavia porcellus [4]) was 59 nM.

For CC(C)c1cc2ccccn2c1S(=O)(=O)c1ccc(OCCCNC(C)(C)C)cc1, the IC50 (Rattus norvegicus) was 32.9 nM and the IC50 [2] was 12 nM.

CC(C)c1nc2ccccc2cc1S(=O)(=O)c1ccc(OCCCNC(C)(C)C)cc1 gave an IC50 (Rattus norvegicus) of 370 nM and an IC50 [2] of 181 nM.

CC(C)c1c(S(=O)(=O)c2ccc(OCCCNC(C)(C)C)cc2)c2ccccc2n1C showed an IC50 (Rattus norvegicus) of 99.3 nM and an IC50 [2] of 116 nM.

With CCCCN(CCCC)CCCOc1ccc(S(=O)(=O)c2c(C(C)C)nn3ccccc23)cc1 the IC50 (Rattus norvegicus) was 31.1 nM.

With COc1ccc(CCN(C)CCCOc2ccc(S(=O)(=O)c3c(C(C)C)cc4ccccn34)cc2)cc1OC the IC50 (Rattus norvegicus) was 5.9 nM and the IC50 [2] was 0.22 nM.

In the case of CCCCN(CCCC)CCCOc1ccc(S(=O)(=O)c2c(C(C)C)cc3ccccn23)cc1, the IC50 (Rattus norvegicus) is reported as 13.3 nM and the IC50 [2] is reported as 0.99 nM.

With COC(=O)C1=C(C)NC(C)=C(C(=O)OC)C1c1ccccc1[N+](=O)[O-] [NIFEDIPINE] the IC50 [2] was 2.5 nM.

For CCCCN(CCCC)CCCOc1ccc(S(=O)(=O)c2cc3ccccc3nc2C(C)C)cc1, the IC50 (Rattus norvegicus) was 198 nM and the IC50 [2] was 94 nM.

With CC(C)c1nn2ccccc2c1S(=O)(=O)c1ccc(OCCCNC(C)(C)C)cc1 the IC50 (Rattus norvegicus) was 168 nM.

With COc1ccc(CN(C)CCCOc2ccc(S(=O)(=O)c3c(C(C)C)oc4ccccc34)cc2)cc1OC the IC50 (Rattus norvegicus) was 14.3 nM and the IC50 [2] was 1.9 nM.

Compound CCCCN(CCCC)CCCOc1ccc(S(=O)(=O)c2ccoc2C(C)C)cc1 has an IC50 (Rattus norvegicus) of 119 nM and an IC50 [2] of 186 nM.

CCCCc1oc2ccccc2c1S(=O)(=O)c1ccc(OCCCN(C)CCc2ccc(OC)c(OC)c2)cc1 gave an IC50 (Rattus norvegicus) of 227 nM and an IC50 [2] of 7.9 nM.

COc1ccc(CCN(C)CCCOc2ccc(S(=O)(=O)c3c(C(C)C)cn4ccccc34)cc2)cc1OC [FANTOFARONE] gave an IC50 [2] of 0.61 nM.

CC(C)c1occc1S(=O)(=O)c1ccc(OCCCNC(C)(C)C)cc1 showed an IC50 (Rattus norvegicus) of 235 nM and an IC50 [2] of 244 nM.

COc1ccc(CCN(C)CCCOc2ccc(S(=O)(=O)c3c(C(C)C)nn4ccccc34)cc2)cc1OC gave an IC50 (Rattus norvegicus) of 18.8 nM and an IC50 [2] of 2.6 nM.

In the case of COc1ccc(CCN(C)CCCOc2ccc(S(=O)(=O)c3c(C(C)C)oc4ccccc34)cc2)cc1OC, the IC50 (Rattus norvegicus) is reported as 20.2 nM and the IC50 [2] is reported as 0.65 nM.

COc1cc(CCN(C)CCCOc2ccc(S(=O)(=O)c3c(C(C)C)c4ccccc4n3C)cc2)cc(OC)c1 gave an IC50 (Rattus norvegicus) of 16.4 nM and an IC50 [2] of 0.093 nM.

Compound COc1ccc(CCNCCCOc2ccc(S(=O)(=O)c3c(C(C)C)oc4ccccc34)cc2)cc1OC has an IC50 (Rattus norvegicus) of 17.1 nM and an IC50 [2] of 1.6 nM.

In the case of COc1ccc(CN(C)CCCOc2ccc(S(=O)(=O)c3c(C(C)C)n(C)c4ccccc34)cc2)cc1OC, the IC50 (Rattus norvegicus) is reported as 3.7 nM and the IC50 [2] is reported as 1 nM.

With COc1ccc(CCN(C)CCCOc2ccc(S(=O)(=O)c3cc4ccccc4nc3C(C)C)cc2)cc1OC the IC50 (Rattus norvegicus) was 84.2 nM and the IC50 [2] was 13.1 nM.

With COc1ccc(CCN(C)CCCOc2ccc(S(=O)(=O)c3[nH]c4ccccc4c3C(C)C)cc2)cc1OC the IC50 (Rattus norvegicus) was 37.5 nM and the IC50 [2] was 2.2 nM.

COc1cc(CCN(C)CCCOc2ccc(S(=O)(=O)c3c(C(C)C)oc4ccccc34)cc2)cc(OC)c1OC showed an IC50 (Rattus norvegicus) of 5.8 nM and an IC50 [2] of 0.59 nM.

CCCc1oc2ccccc2c1S(=O)(=O)c1ccc(OCCCN(C)CCc2ccc(OC)c(OC)c2)cc1 showed an IC50 (Rattus norvegicus) of 50.8 nM and an IC50 [2] of 5.2 nM.

COc1ccc(CCN(C)CCCC(C#N)(c2ccc(OC)c(OC)c2)C(C)C)cc1OC (stereo unspecified) showed an IC50 [2] of 38 nM.

CCCCN(CCCC)CCCOc1ccc(S(=O)(=O)c2c(C(C)C)n(C)c3ccccc23)cc1 showed an IC50 (Rattus norvegicus) of 24.1 nM and an IC50 [2] of 11 nM.

In the case of COc1ccc(CCN(C)CCCOc2ccc(S(=O)(=O)c3c(C(C)C)c4ccccc4n3C)cc2)cc1OC, the IC50 (Rattus norvegicus) is reported as 3.7 nM and the IC50 [2] is reported as 0.072 nM.

From ChEMBL document CHEMBL1126689, “Novel heterocyclic analogues of the new potent class of calcium entry blockers: 1-[[4-(aminoalkoxy)phenyl]sulfonyl]indolizines” (J Med Chem, 1993)
